In ChEMBL document CHEMBL1134325, “Diaminoindanes as microsomal triglyceride transfer protein inhibitors” (J Med Chem, 2001):
Each block holds one compound with its values, some of them ahead of it.

Legend:
[1] = target: T1, Microsomal triglyceride transfer protein large subunit (Homo sapiens, UniProt P55157); assay: In vitro inhibitory activity against MTP using MTP transfer assay
T1 sequence (P55157 whole entry): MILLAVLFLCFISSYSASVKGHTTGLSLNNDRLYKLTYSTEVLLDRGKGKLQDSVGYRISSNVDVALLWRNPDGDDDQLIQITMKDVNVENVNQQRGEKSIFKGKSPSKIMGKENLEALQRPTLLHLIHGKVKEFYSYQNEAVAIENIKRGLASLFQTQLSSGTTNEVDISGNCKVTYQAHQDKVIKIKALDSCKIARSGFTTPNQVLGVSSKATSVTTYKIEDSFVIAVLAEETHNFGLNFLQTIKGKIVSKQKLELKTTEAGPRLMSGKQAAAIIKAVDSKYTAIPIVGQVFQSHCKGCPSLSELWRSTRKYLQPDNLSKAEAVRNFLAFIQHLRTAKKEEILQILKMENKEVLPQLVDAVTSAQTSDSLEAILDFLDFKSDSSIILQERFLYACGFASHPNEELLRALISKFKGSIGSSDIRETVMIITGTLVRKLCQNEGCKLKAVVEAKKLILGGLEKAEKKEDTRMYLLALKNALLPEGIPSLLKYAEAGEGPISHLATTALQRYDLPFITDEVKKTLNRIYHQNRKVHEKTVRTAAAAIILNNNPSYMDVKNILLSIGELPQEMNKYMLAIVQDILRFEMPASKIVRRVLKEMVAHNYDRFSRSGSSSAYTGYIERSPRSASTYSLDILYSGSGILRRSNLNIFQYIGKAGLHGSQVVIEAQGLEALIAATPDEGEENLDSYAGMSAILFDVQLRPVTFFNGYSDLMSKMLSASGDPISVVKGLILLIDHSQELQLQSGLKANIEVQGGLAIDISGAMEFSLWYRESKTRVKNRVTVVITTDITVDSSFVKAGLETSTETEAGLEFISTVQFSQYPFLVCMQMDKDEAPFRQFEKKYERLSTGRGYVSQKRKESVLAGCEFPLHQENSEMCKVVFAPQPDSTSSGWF

[2] = test system: Rattus norvegicus; assay: Inhibition of plasma triglycerides in normolipidemic rats after 2 hr of 50 mg/kg oral dosing; format: functional
Procedure, shortened: (§1)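 Overnight-fasted normolipidemic rats received a single oral dose in cornstarch vehicle. Blood was drawn at 2, 6 and 24 h post-dose and assayed for triglycerides and total cholesterol, with free access to food after the 6 h sample. Value is mean percent inhibition versus a separate vehicle-treated group, unpaired t test p < 0.05, NS = no significant change, N = 6.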

[3] = test system: Rattus norvegicus; assay: Inhibition of total cholesterol in normolipidemic rats after 6 h of […] mg/kg oral dosing; no significant change; format: functional, organism-based; parameters: dose 50 mg/kg
[4] = test system: Rattus norvegicus; assay: Inhibition of total cholesterol in normolipidemic rats after 24 hr of 50 mg/kg oral dosing; no significant change; format: functional, organism-based; parameters: dose 50 mg/kg; procedure, shortened: as §1
[5] = test system: Rattus norvegicus; assay: Inhibition of plasma triglycerides in normolipidemic rats after 6 h of […] mg/kg oral dosing; no significant change; format: functional, organism-based; parameters: dose 50 mg/kg
[6] = test system: Rattus norvegicus; assay: Inhibition of total cholesterol in normolipidemic rats after 2 hr of 50 mg/kg oral dosing; no significant change; format: functional, organism-based; parameters: dose 50 mg/kg; procedure, shortened: as §1
[7] = test system: Rattus norvegicus; assay: Inhibition of plasma triglycerides in normolipidemic rats after 24 h of 50 mg/kg oral dosing; no significant change; format: functional, organism-based; parameters: dose 50 mg/kg; procedure, shortened: as §1
[8] = test system: Rattus norvegicus; assay: Inhibition of total cholesterol in normolipidemic rats after 6 hr of 50 mg/kg oral dosing; format: functional; procedure, shortened: as §1
[9] = test system: Rattus norvegicus; assay: Inhibition of total cholesterol in normolipidemic rats after 2 hr of 50 mg/kg oral dosing; format: functional; procedure, shortened: as §1
[10] = test system: Rattus norvegicus; assay: Inhibition of total cholesterol in normolipidemic rats after 24 hr of 50 mg/kg oral dosing; format: functional; procedure, shortened: as §1
[11] = test system: Rattus norvegicus; assay: Inhibition of plasma triglycerides in normolipidemic rats after 6 hr of 50 mg/kg oral dosing; format: functional; procedure, shortened: as §1
[12] = test system: Rattus norvegicus; assay: Inhibition of plasma triglycerides in normolipidemic rats after 24 hr of 50 mg/kg oral dosing; format: functional; procedure, shortened: as §1
[13] = test system: Rattus norvegicus; assay: Inhibition of plasma triglycerides in normolipidemic rats after 2 hr of 50 mg/kg oral dosing; no significant change; format: functional, organism-based; parameters: dose 50 mg/kg; procedure, shortened: as §1

Structure (SMILES): CC(=O)NC1Cc2ccc(NC(=O)c3ccccc3-c3ccc(C(F)(F)F)cc3)cc2C1 (stereo unspecified)
- IC50 [1]: 80 nM

Structure (SMILES): O=C(NC1Cc2ccc(NC(=O)c3ccccc3-c3ccc(C(F)(F)F)cc3)cc2C1)c1ccccc1 (stereo unspecified)
- IC50 [1]: > 1000 nM

Structure (SMILES): Cc1cccc(C(=O)Nc2ccc3c(c2)CC(NS(=O)(=O)c2ccccc2)C3)c1-c1ccc(C#N)cc1 (stereo unspecified)
- IC50 [1]: 120 nM

Structure (SMILES): Cc1cccc(C(=O)Nc2ccc3c(c2)CCC(NS(C)(=O)=O)CC3)c1-c1ccc(C(F)(F)F)cc1 (stereo unspecified)
- Reduction [2]: 81%
- Reduction [8]: 41%
- Reduction [10]: 17%
- Reduction [11]: 53%
- Reduction [9]: 29%
- IC50 [1]: 80 nM
- NS [7]: no significant change

Structure (SMILES): Cc1cccc(C(=O)Nc2ccc3c(c2)CCC(NS(C)(=O)=O)CC3)c1-c1ccc(Cl)cc1 (stereo unspecified)
- IC50 [1]: 90 nM

Structure (SMILES): Cc1cccc(C(=O)Nc2ccc3c(c2)CC(NS(=O)(=O)c2ccccc2)C3)c1-c1ccc(F)cc1 (stereo unspecified)
- IC50 [1]: 240 nM

Structure (SMILES): O=C(Nc1ccc2c(c1)C[C@@H](NS(=O)(=O)c1ccccc1)C2)c1ccccc1-c1ccc(C(F)(F)F)cc1
- NS [3]: no significant change
- NS [4]: no significant change
- NS [13]: no significant change
- NS [5]: no significant change
- NS [6]: no significant change
- IC50 [1]: 650 nM
- NS [7]: no significant change

Structure (SMILES): Cc1ccc(-c2c(C)cccc2C(=O)Nc2ccc3c(c2)CC(NS(=O)(=O)c2ccccc2)C3)cc1 (stereo unspecified)
- IC50 [1]: 93 nM

Structure (SMILES): Cc1cccc(C(=O)Nc2ccc3c(c2)CC(NS(=O)(=O)c2cccs2)C3)c1-c1ccc(F)cc1 (stereo unspecified)
- IC50 [1]: 50 nM

Structure (SMILES): CN(C)C(=O)NC1Cc2ccc(NC(=O)c3ccccc3-c3ccc(C(F)(F)F)cc3)cc2C1 (stereo unspecified)
- IC50 [1]: 80 nM

The next lines start with results.

- IC50 [1]: 170 nM
Structure (SMILES): Cc1cccc(C(=O)Nc2ccc3c(c2)CC(NS(C)(=O)=O)C3)c1-c1ccc(F)cc1 (stereo unspecified)

- IC50 [1]: 24 nM
Structure (SMILES): COC(=O)NCC1Cc2ccc(NC(=O)c3cccc(C)c3-c3ccc(C(F)(F)F)cc3)cc2C1 (stereo unspecified)
- Reduction [2]: 49%
- NS [3]: no significant change
- NS [4]: no significant change
- NS [5]: no significant change
- NS [6]: no significant change
- NS [7]: no significant change

- IC50 [1]: 500 nM
Structure (SMILES): Cc1cccc(C(=O)Nc2ccc3c(c2)CC(CNS(C)(=O)=O)C3)c1-c1ccc(Cl)cc1 (stereo unspecified)

- IC50 [1]: 410 nM
Structure (SMILES): COC(=O)N[C@H]1Cc2ccc(NC(=O)c3cc(C(F)(F)F)ccc3-c3ccc(C(F)(F)F)cc3)cc2C1

- IC50 [1]: 20 nM
Structure (SMILES): COC(=O)NC1CCc2ccc(NC(=O)c3cccc(C)c3-c3ccc(C(F)(F)F)cc3)cc2CC1 (stereo unspecified)
- Reduction [2]: 39%
- Reduction [8]: 20%
- NS [4]: no significant change
- Reduction [9]: 20%
- NS [5]: no significant change
- NS [7]: no significant change

- IC50 [1]: 110 nM
Structure (SMILES): COC(=O)N[C@@H]1Cc2ccc(NC(=O)c3ccccc3-c3ccc(C(F)(F)F)cc3)cc2C1

- IC50 [1]: 100 nM
Structure (SMILES): Cc1cccc(C(=O)Nc2ccc3c(c2)CC(NS(=O)(=O)c2ccccc2)C3)c1-c1ccc(Cl)cc1 (stereo unspecified)

- IC50 [1]: 120 nM
Structure (SMILES): COC(=O)NC1Cc2ccc(NC(=O)c3cc(C)cc(C)c3-c3ccc(Cl)cc3)cc2C1 (stereo unspecified)

- IC50 [1]: 20 nM
Structure (SMILES): COC(=O)NC1CCc2ccc(NC(=O)c3cc(C)cc(C)c3-c3ccc(C(F)(F)F)cc3)cc2CC1 (stereo unspecified)
- Reduction [2]: 73%
- Reduction [8]: 21%
- Reduction [10]: 22%
- Reduction [11]: 44%
- Reduction [9]: 17%
- Reduction [12]: 36%

- IC50 [1]: 40 nM
Structure (SMILES): COC(=O)NCC1Cc2ccc(NC(=O)c3cc(C)cc(C)c3-c3ccc(C(F)(F)F)cc3)cc2C1 (stereo unspecified)

- IC50 [1]: 120 nM
Structure (SMILES): Cc1cccc(C(=O)Nc2ccc3c(c2)CC(NS(=O)(=O)c2cccs2)C3)c1-c1ccc(Cl)cc1 (stereo unspecified)
